The source of these data is the RNAGym collection of RNA variant scans (doi:10.1126/science.aae0568).

B1: tRNA (parent)
chain: GUUCCGUUGGCGUAAUGGUAACGCGUCUCCCUCCUAAGGAGAAGACUGCGGGUUCGAGUCCCGUACGGAACG

Fewer inactive variants are shown than the library holds.

Variants of B1 are the subject of the series. The series can be described thus: yeast fitness relative to wild type (ratio to wild type); higher = fitter; tRNA-Arg(CCU), competitive growth, 37 C, YPD. The method in brief:
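Start and end populations of a pooled competition were compared by 100-nucleotide paired-end sequencing of gene amplicons. The Saccharomyces cerevisiae strains carried tRNA-Arg(CCU) gene variants at the native genomic locus, synthesised with a 3% per-site mutation rate at 69 sites, and competed in YPD at 37°C for 24 hours in six parallel replicates. Darwinian fitness relative to wild type was based on the change in genotype frequencies. Genotypes required ≥ 100 starting reads, and estimates < 0.5 were set to 0.5.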
As for GUUCCGUUGGCGUAAUGGUAAGGCGUCUGCCUCCUAAGGAGGAGAUUGCGGGUUCGAGUCCCGUACGGAUCG [C22G C29G A42G C46U A70U], the yeast fitness is at most 0.5. For GUUCCGUUGGCGUAAUGGUAAGGCGUCUCACUCCUAAGGAGAAGACUGCGAGUUCGAGUCCCGUACGGAACG [C22G C30A G51A], the yeast fitness was at most 0.5. As for GUUCCGUUGGCGUAAUGGUAAGGCGUGUCCCUUCUAAGGAAAAGACUGCGGGUUCGAGUCCCGUACGGAACG [C22G C27G C33U G41A], the figure is 0.631.

As to GUUCCGUUGGCGUAAUGGUAAGGCGUCUGCCUCCUAAGGAGAAGACUGCGGGUUCGAGUCCCGUAAGGUACG [C22G C29G C66A A69U], the yeast fitness is at most 0.5.

Consider GUUCCGUUGGCGUAAUGGUAAGGUGUCUCCCUCCUAAGGAGAAGACUGCGGGUUCGAGUCCCGCACGGAACG [C22G C24U U64C], for which the yeast fitness is 0.538. The figure for GUUCCGUUGGCGUAAUGGUAAGGCGUCUCCGUCCUAAGGAGAAGACUGCGGGUUCGUGUCCCGUACGGAACG [C22G C31G A57U] is at most 0.5; for GUUCCGUUGGCGUAAUGGUAAGGCGUCUCCGUCCUAAGGAGAAGACUGCGGGUUCGAGUCCCGUAUGGCACG [C22G C31G C66U A69C] it is 0.528. The figure for GUUCCGUUGGCGUAAUGGUAAGGCGUGUCCCUUCUAAGAAAAAGACUGCGGGUUCGAGUCCCGUACGGAACG [C22G C27G C33U G39A G41A] is at most 0.5. The figure for GUUCCGUUGGCGUAAUGGUAAGGCGUCUCCAUCCUAAGGAGAGGACUGCGGGUUCGAGUCCCGUACGGAUCG [C22G C31A A43G A70U] is at most 0.5. On to GUUCCGUUGGCGUAAUGGUAAGGUGUCUUCCUUCUACGGAGAAGACUGCGGAUUCGAGUCCCGUAUGGAACG [C22G C24U C29U C33U A37C G52A C66U], for which the yeast fitness was at most 0.5. The figure for GUUCCGUUGGCGUAAUGGUAAGGCGUUUCCCUCCUAAGGAGAAGACUGCGGGUUCGAGUCCCGUACGAAACG [C22G C27U G68A] is 0.623. The figure for GUUCCGUUGGCGUAAUGGUAAGGCGUCUACCUCCUAAGGAGACGACUGCGGGUUCGAGUGCCGUACGGAACG [C22G C29A A43C C60G] is at most 0.5. The figure for GUUCCGUUGGCGUAAUGGUAAGGCGUGUCCCUCCUAAGGAGAAGUCUGCGGGUUCGGGUCCCGUACGGAGCG [C22G C27G A45U A57G A70G] is 0.595. For the variant GUUCCGUUGGCGUAAUGGUAAGGCGUAUCCCUCCUAAGGAGAAGACUGUGGGUUUGAUUCCCGUACGGAACG [C22G C27A C49U C55U G58U], the yeast fitness was at most 0.5. The figure for GUUCCGUUGGCGUAAUGGUAAGGCGUAUCCCUCCUAAGGAGAAGACUGCGGGUUCGAGUCCCGUGCGGAACG [C22G C27A A65G] is at most 0.5; for GUUCCGUUGGCGUAAUGGUAAGGCGUAUCCCUCCUAAGGAGAAGACUGAGGGUUCCAGUCCCGUGCGGAACG [C22G C27A C49A G56C A65G] it is 0.746; for GUUCCGUUGGCGUAAUGGUAAGGCGUCUACCUCCUAAGGAGCAGACUGCGGGUUCGAGUCCCGUACGGAACG [C22G C29A A42C] it is 0.542. As for GUUCCGUUGGCGUAAUGGUAAGGUGUCACCGUCCUAAGGAGAAGACUGCGGGUUAGAGUCCCGUACGCAACG [C22G C24U U28A C31G C55A G68C], the yeast fitness was at most 0.5. On to GUUCCGUUGGCGUAAUGGUAAGGCGUCUCCAUCCUAAGGAGAAGUCUGCGGGUUCGAGUCCCGUACGGAACG [C22G C31A A45U], for which the yeast fitness was 0.621.

On to GUUCCGUUGGCGUAAUGGUAAGGCGUCUACCUCCUAAGGAGAAGACUGCGGGAUCGAGUCCCGUACGGAACG [C22G C29A U53A], for which the yeast fitness is at most 0.5. For GUUCCGUUGGCGUAAUGGUAAGGCGUCUCGCUCCUAAGGAGAAGACUGCGGGUUCGAGGCCCGUACGGAACG [C22G C30G U59G], the yeast fitness is at most 0.5. On to GUUCCGUUGGCGUAAUGGUAAGGCGUCUGCCUCCUAAGGAGAACACUGCGGGUUCAGGUCCCGUACUGACCG [C22G C29G G44C G56A A57G G67U A70C], for which the yeast fitness was at most 0.5.

Regarding GUUCCGUUGGCGUAAUGGUAAGGCGUCUUCAUCCUAAGGAGAAGACUGCGGGUUCGAGUCCCGUACGGAACG [C22G C29U C31A], the yeast fitness was at most 0.5. For GUUCCGUUGGCGUAAUGGUAAGGCGUAUCCCUCCUAAGGAGAAGACUGCGGGUUCGAGUCCCAUACGGAACG [C22G C27A G63A], the yeast fitness is at most 0.5.

Turning to GUUCCGUUGGCGUAAUGGUAAGGCGUUUCCCUCCUAAGGAGAAGACUGCGGGUUCGAGUCCCGUACGGAACG [C22G C27U], the yeast fitness was 0.884. For GUUCCGUUGGCGUAAUGGUAAGGCGUAUCCCUCCUAAGGAGAAGACUGCGGGUUCGAGUCCCGUACGGAACG [C22G C27A], the yeast fitness amounted to 0.604.

With GUUCCGUUGGCGUAAUGGUAAGGCGUCUGCCUCCUAAGGAGAAGACUGCGGGUUCAAGUCCCGUACGGAACG [C22G C29G G56A], the yeast fitness was 0.575. GUUCCGUUGGCGUAAUGGUAAGGCGUGUCCGUCCUAAGGAGAAGACUGCGGGUUCGAGUCGCGUACGGAACG [C22G C27G C31G C61G]: the yeast fitness is 0.575. The figure for GUUCCGUUGGCGUAAUGGUAAGGCGUGUGCCUCAUAAGGAGAUGACUGCGGGUUCGAGUCCCGUACGGCACG [C22G C27G C29G C34A A43U A69C] is at most 0.5; for GUUCCGUUGGCGUAAUGGUAAGGCGUGUGCCUCAUAAGGAGAUGACUGCGGGUCCGAGUCCCGUUCGGAACG [C22G C27G C29G C34A A43U U54C A65U] it is at most 0.5; for GUUCCGUUGGCGUAAUGGUAAGGCGUCUCCAUCCUAAGGAGAAGACUGGGGGUUCGAGUCCCCUACGGAACG [C22G C31A C49G G63C] it is 0.545.

For the variant GUUCCGUUGGCGUAAUGGUAAGGCGUCUCUCUCCUAAGGAGAAGACUGCGGGUUCGAGUCCCGUACGGAACG [C22G C30U], the yeast fitness worked out at 0.817. As for GUUCCGUUGGCGUAAUGGUAAGGCGUCUCACUCCUAAGGAGAAGACUGCGGGUUCGAGUCCCGUACGGAACG [C22G C30A], the figure is 0.65; as for GUUCCGUUGGCGUAAUGGUAAGGCGUCUCGCUCCUAAGGAGAAGACUGCGGGUUCGAGUCCCGUACGGAACG [C22G C30G], 0.591. On to GUUCCGUUGGCGUAAUGGUAAGGCGUCUCCGUCCUAAGGAGAAGACUGCGGCUUCGAGUCCCGUACGGAACG [C22G C31G G52C], for which the yeast fitness is at most 0.5. The figure for GUUCCGUUGGCGUAAUGGUAAGGCGUCUCCAUCCUAAGGAGAGGACUGCGGGUUCGAGUCCCGUACGGAACG [C22G C31A A43G] is at most 0.5; for GUUCCGUUGGCGUAAUGGUAAGGCGUGUCCGUCCUAAGGAGAAGACUGCGGGUUCGAGUCGCGUACGGCACG [C22G C27G C31G C61G A69C] it is at most 0.5. The figure for GUUCCGUUGGCGUAAUGGUAAGGCGUCUCCGUCCUAAGGAGAAGACUGCGGGUUCGAGUCACGUACGGAACG [C22G C31G C61A] is at most 0.5.
